Measured values as given in ChEMBL document CHEMBL1151705, “Novel azalides derived from 16-membered macrolides. Part II: Isolation of the linear 9-formylcarboxylic acid and its sequential macrocyclization with an amino alcohol or an azidoamine” (2008).
≈ marks a conversion by molar mass, not a printed value.

What was measured:
Haemophilus influenzae [1] = assay: Antimicrobial activity against drug-susceptible Haemophilus influenzae 4 after 20 hrs by agar dilution method; type: functional
Procedure, shortened: (§1)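 Streptococci, H. influenzae and M. catarrhalis were precultured on blood agar plates. Suspensions of about 10⁶ CFU/ml were inoculated onto sensitivity disk agar supplemented with 5% horse blood and incubated at 37 °C for 20 h. MIC was read as the lowest drug concentration with no visible growth.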

Streptococcus pneumoniae [2] = assay: Antimicrobial activity against Streptococcus pneumoniae 10 expressing mefA after 20 hrs by agar dilution method; type: functional; details: Streptococcus pneumoniae, 20 h; read-out: MIC; procedure, shortened: as §1
Staphylococcus aureus [3] = assay: Antimicrobial activity against Staphylococcus aureus 6 expressing inducible ermB after 20 hrs by agar dilution method; type: functional
Procedure, shortened: (§2)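 Agar dilution MIC. S. aureus seed culture was grown in sensitivity test broth. Cell suspension (about 10⁶ CFU/ml) was inoculated onto sensitivity disk agar with 5% horse blood and incubated at 37 °C for 20 h. MIC was the lowest drug concentration that prevented visible growth.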

Haemophilus influenzae [4] = assay: Antimicrobial activity against drug-susceptible Haemophilus influenzae 1 after 20 hrs by agar dilution method; type: functional; procedure, shortened: as §1
Streptococcus pyogenes [5] = assay: Antimicrobial activity against drug-susceptible Streptococcus pyogenes 1 after 20 hrs by agar dilution method; type: functional; procedure, shortened: as §1
Haemophilus influenzae [6] = assay: Antimicrobial activity against drug-susceptible Haemophilus influenzae 2 after 20 hrs by agar dilution method; type: functional; procedure, shortened: as §1
Streptococcus pyogenes [7] = assay: Antimicrobial activity against Streptococcus pyogenes 3 expressing mefA after 20 hrs by agar dilution method; type: functional; procedure, shortened: as §1
Haemophilus influenzae [8] = assay: Antimicrobial activity against drug-susceptible Haemophilus influenzae 3 after 20 hrs by agar dilution method; type: functional; procedure, shortened: as §1
Moraxella catarrhalis [9] = assay: Antimicrobial activity against drug-susceptible Moraxella catarrhalis 2 after 20 hrs by agar dilution method; type: functional; procedure, shortened: as §1
Moraxella catarrhalis [10] = assay: Antimicrobial activity against drug-susceptible Moraxella catarrhalis 1 after 20 hrs by agar dilution method; type: functional; procedure, shortened: as §1
Staphylococcus aureus [11] = assay: Antimicrobial activity against drug-susceptible Staphylococcus aureus 209P JC-1 after 20 hrs by agar dilution method; type: functional; procedure, shortened: as §2
Staphylococcus aureus [12] = assay: Antimicrobial activity against drug-susceptible Staphylococcus aureus 2 after 20 hrs by agar dilution method; type: functional; procedure, shortened: as §2
Streptococcus pneumoniae [13] = assay: Antimicrobial activity against Streptococcus pneumoniae 9 expressing mefA after 20 hrs by agar dilution method; type: functional; procedure, shortened: as §1
Staphylococcus aureus [14] = assay: Antimicrobial activity against Staphylococcus aureus 4 constitutively expressing ermA after 20 hrs by agar dilution method; type: functional; procedure, shortened: as §2
Streptococcus pneumoniae [15] = assay: Antimicrobial activity against Streptococcus pneumoniae 7 expressing inducible ermB after 20 hrs by agar dilution method; type: functional; procedure, shortened: as §1
Streptococcus pyogenes [16] = assay: Antimicrobial activity against Streptococcus pyogenes 2 constitutively expressing ermB after 20 hrs by agar dilution method; type: functional; procedure, shortened: as §1
Streptococcus pneumoniae [17] = assay: Antimicrobial activity against Streptococcus pneumoniae 5 constitutively expressing ermB/mefA after 20 hrs by agar dilution method; type: functional; details: Streptococcus pneumoniae, 20 h; read-out: MIC; procedure, shortened: as §1
Streptococcus pneumoniae [18] = assay: Antimicrobial activity against Streptococcus pneumoniae 8 expressing inducible ermB after 20 hrs by agar dilution method; type: functional; procedure, shortened: as §1
Streptococcus pneumoniae [19] = assay: Antimicrobial activity against drug-susceptible Streptococcus pneumoniae 2 after 20 hrs by agar dilution method; type: functional; procedure, shortened: as §1
Streptococcus pneumoniae [20] = assay: Antimicrobial activity against drug-susceptible Streptococcus pneumoniae 3 after 20 hrs by agar dilution method; type: functional; details: Streptococcus pneumoniae, 20 h; read-out: MIC; procedure, shortened: as §1
Streptococcus pneumoniae [21] = assay: Antimicrobial activity against drug-susceptible Streptococcus pneumoniae DP1 Type1 after 20 hrs by agar dilution method; type: functional; procedure, shortened: as §1
Streptococcus pneumoniae [22] = assay: Antimicrobial activity against Streptococcus pneumoniae 4 constitutively expressing ermB after 20 hrs by agar dilution method; type: functional; details: Streptococcus pneumoniae, 20 h; read-out: MIC; procedure, shortened: as §1
Staphylococcus aureus [23] = assay: Antimicrobial activity against drug-susceptible Staphylococcus aureus 3 after 20 hrs by agar dilution method; type: functional; procedure, shortened: as §2
Streptococcus pneumoniae [24] = assay: Antimicrobial activity against Streptococcus pneumoniae 6 constitutively expressing ermB after 20 hrs by agar dilution method; type: functional; details: Streptococcus pneumoniae, 20 h; read-out: MIC; procedure, shortened: as §1
Staphylococcus aureus [25] = assay: Antimicrobial activity against Staphylococcus aureus 5 expressing inducible ermB after 20 hrs by agar dilution method; type: functional; procedure, shortened: as §2
Staphylococcus aureus [26] = assay: Antimicrobial activity against Staphylococcus aureus 6 expressing inducible ermC after 20 hrs by agar dilution method
[27] = Haemophilus influenzae, 20 h, read-out: MIC
[28] = Streptococcus pyogenes, 20 h, read-out: MIC
[29] = Moraxella catarrhalis, 20 h, read-out: MIC
[30] = Staphylococcus aureus, 209P, 20 h, read-out: MIC
[31] = Staphylococcus aureus, 20 h, read-out: MIC
[32] = Streptococcus pneumoniae, 20 h, read-out: MIC

MIC (Haemophilus influenzae [1]; [27]) [µg/mL] | MIC (Streptococcus pneumoniae [2]) [µg/mL] | MIC (Staphylococcus aureus [3]) [µg/mL] | MIC (Haemophilus influenzae [4]; [27]) [µg/mL] | MIC (Streptococcus pyogenes [5]; [28]) [µg/mL] | MIC (Haemophilus influenzae [6]; [27]) [µg/mL] | MIC (Streptococcus pyogenes [7]) [µg/mL] | MIC (Haemophilus influenzae [8]; [27]) [µg/mL] | MIC (Moraxella catarrhalis [9]; [29]) [µg/mL] | MIC (Staphylococcus aureus [11]; [30]) [µg/mL] | MIC (Staphylococcus aureus [12]; [31]) [µg/mL] | MIC (Staphylococcus aureus [14]) [µg/mL] | MIC (Streptococcus pyogenes [16]) [µg/mL] | MIC (Streptococcus pneumoniae [17]) [µg/mL] | MIC (Streptococcus pneumoniae [19]; [32]) [µg/mL] | MIC (Streptococcus pneumoniae [20]) [µg/mL] | MIC (Streptococcus pneumoniae [22]) [µg/mL] | MIC (Staphylococcus aureus [23]; [31]) [µg/mL] | MIC (Streptococcus pneumoniae [24]) [µg/mL] | MIC (Staphylococcus aureus [25]; [31]) [µg/mL] | SMILES | further results
16 (≈ 16.5 µM) | 0.13 (≈ 0.134 µM) | 1 (≈ 1.03 µM) | 32 (≈ 32.9 µM) | 0.25 (≈ 0.257 µM) | 2 (≈ 2.06 µM) | 1 (≈ 1.03 µM) | 16 (≈ 16.5 µM) | 2 (≈ 2.06 µM) | 0.5 (≈ 0.515 µM) | 1 (≈ 1.03 µM) | > 128 | > 128 | > 128 | 0.13 (≈ 0.134 µM) | 0.13 (≈ 0.134 µM) | > 128 | 0.25 (≈ 0.257 µM) | > 128 | 0.5 (≈ 0.515 µM) | CCOC(=O)[C@H]1[C@H](C)O[C@@H](O[C@H]2[C@H](N(C)C)[C@@H](O)[C@H](O[C@H]3[C@@H](CC=O)C[C@@H](C)[C@@H](O)CN(C)CCC(C/C=C/c4cnc5ccccc5c4)NC(=O)C[C@@H](OC(=O)CC)[C@@H]3OC)O[C@@H]2C)C[C@@]1(C)O (stereo in doubt; form 1) | MIC (Moraxella catarrhalis [10]): 2 µg/mL (≈ 2.06 µM); MIC (Streptococcus pneumoniae [13]): 0.13 µg/mL (≈ 0.134 µM); MIC (Streptococcus pneumoniae [15]): 32 µg/mL (≈ 32.9 µM); MIC (Streptococcus pneumoniae [18]): 32 µg/mL (≈ 32.9 µM); MIC (Streptococcus pneumoniae [21]): 0.06 µg/mL (≈ 0.0618 µM)
– | – | – | – | – | – | 0.25 (≈ 0.256 µM) | – | – | – | – | – | – | – | – | – | – | – | – | – | CCOC(=O)[C@H]1[C@H](C)O[C@@H](O[C@H]2[C@H](N(C)C)[C@@H](O)[C@H](O[C@H]3[C@@H](CC=O)C[C@@H](C)[C@@H](O)CN(CCCCc4ccccc4)CCC(C)NC(=O)C[C@@H](OC(=O)CC)[C@@H]3OC)O[C@@H]2C)C[C@@]1(C)OC(C)=O (stereo in doubt; form 2) | MIC (Haemophilus influenzae [1]): 8 µg/mL (≈ 8.18 µM); MIC (Haemophilus influenzae [4]): 32 µg/mL (≈ 32.7 µM); MIC (Streptococcus pyogenes [5]): 0.06 µg/mL (≈ 0.0613 µM); MIC (Haemophilus influenzae [6]): 1 µg/mL (≈ 1.02 µM); MIC (Haemophilus influenzae [8]): 8 µg/mL (≈ 8.18 µM); MIC (Moraxella catarrhalis [9]): 0.25 µg/mL (≈ 0.256 µM); MIC (Moraxella catarrhalis [10]): 0.13 µg/mL (≈ 0.133 µM); MIC (Staphylococcus aureus [11]): 0.25 µg/mL (≈ 0.256 µM); MIC (Staphylococcus aureus [12]): 1 µg/mL (≈ 1.02 µM); MIC (Streptococcus pneumoniae [15]): 32 µg/mL (≈ 32.7 µM); MIC (Streptococcus pneumoniae [18]): 32 µg/mL (≈ 32.7 µM); MIC (Staphylococcus aureus [26]): 0.5 µg/mL (≈ 0.511 µM); MIC (Streptococcus pneumoniae [19]): 0.25 µg/mL (≈ 0.256 µM); MIC (Streptococcus pneumoniae [21]): 0.13 µg/mL (≈ 0.133 µM); MIC (Staphylococcus aureus [23]): 0.25 µg/mL (≈ 0.256 µM); MIC (Staphylococcus aureus [25]): 0.25 µg/mL (≈ 0.256 µM)
16 (≈ 17.1 µM) | 0.03 (≈ 0.032 µM) | 0.5 (≈ 0.534 µM) | 32 (≈ 34.2 µM) | 0.06 (≈ 0.0641 µM) | 2 (≈ 2.14 µM) | – | 8 (≈ 8.55 µM) | 1 (≈ 1.07 µM) | 0.5 (≈ 0.534 µM) | 1 (≈ 1.07 µM) | > 128 | > 128 | > 128 | 0.03 (≈ 0.032 µM) | 0.03 (≈ 0.032 µM) | > 128 | 0.25 (≈ 0.267 µM) | > 128 | 0.25 (≈ 0.267 µM) | CCOC(=O)[C@H]1[C@H](C)O[C@@H](O[C@H]2[C@H](N(C)C)[C@@H](O)[C@H](O[C@H]3[C@@H](CC=O)C[C@@H](C)[C@@H](O)CN(C)CCC[C@H](C/C=C/c4cccnc4)OC(=O)C[C@@H](OC(=O)CC)[C@@H]3OC)O[C@@H]2C)C[C@@]1(C)O | MIC (Streptococcus pyogenes [7]; [28]): 0.5 µg/mL (≈ 0.534 µM); MIC (Moraxella catarrhalis [10]; [29]): 1 µg/mL (≈ 1.07 µM); MIC (Streptococcus pneumoniae [13]; [32]): 0.03 µg/mL (≈ 0.032 µM); MIC (Streptococcus pneumoniae [15]; [32]): 32 µg/mL (≈ 34.2 µM); MIC (Streptococcus pneumoniae [18]; [32]): 32 µg/mL (≈ 34.2 µM); MIC (Streptococcus pneumoniae [21]; [32]): 0.015 µg/mL (≈ 0.016 µM)
16 (≈ 16.2 µM) | 0.06 (≈ 0.0607 µM) | 0.5 (≈ 0.506 µM) | 32 (≈ 32.4 µM) | 0.06 (≈ 0.0607 µM) | 4 (≈ 4.05 µM) | – | 16 (≈ 16.2 µM) | 2 (≈ 2.02 µM) | 0.5 (≈ 0.506 µM) | 1 (≈ 1.01 µM) | > 128 | > 128 | > 128 | 0.06 (≈ 0.0607 µM) | 0.06 (≈ 0.0607 µM) | > 128 | 0.25 (≈ 0.253 µM) | > 128 | 0.5 (≈ 0.506 µM) | CCOC(=O)[C@H]1[C@H](C)O[C@@H](O[C@H]2[C@H](N(C)C)[C@@H](O)[C@H](O[C@H]3[C@@H](CC=O)C[C@@H](C)[C@@H](O)CN(C)CCC[C@H](CCCc4ccnc5ccccc45)OC(=O)C[C@@H](OC(=O)CC)[C@@H]3OC)O[C@@H]2C)C[C@@]1(C)O | MIC (Streptococcus pyogenes [7]; [28]): 0.5 µg/mL (≈ 0.506 µM); MIC (Moraxella catarrhalis [10]; [29]): 2 µg/mL (≈ 2.02 µM); MIC (Streptococcus pneumoniae [13]; [32]): 0.06 µg/mL (≈ 0.0607 µM); MIC (Streptococcus pneumoniae [15]; [32]): 8 µg/mL (≈ 8.1 µM); MIC (Streptococcus pneumoniae [18]; [32]): 8 µg/mL (≈ 8.1 µM); MIC (Streptococcus pneumoniae [21]; [32]): 0.03 µg/mL (≈ 0.0304 µM)
